For data set [1], the system named is L1210. The experiment in a line: Tested for comparative cytotoxicity as ratio of IC50 value, relative to 3-substituted derivative (1.00). Type of data set: functional, Mus musculus.
The subject of data set [2] is L1210. The experiment in a line: Tested for comparative cytotoxicity as ratio of IC50 value, relative to OMe derivative (1.00). It is filed as functional, Mus musculus.
The test system of data set [3] is P388. The data set is described as follows: (§1) Average increase in life span of treated animals over control groups of tumor-bearing untreated animals when given at optimal dose (in vivo). It is filed as functional, Mus musculus. An outline of the steps:
(§2)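 Mice inoculated ip with 10^6 P388 cells (drug ip on days 1, 5, 9) or iv with 10^6 Lewis lung cells (drug ip on days 5, 9, 13). Drug given as a solution in 0.1 mL 30% v/v EtOH/water, in mg/kg per day. Value is the average life-span increase versus untreated tumor-bearing controls at the optimal dose. Significance thresholds: ILS >20% (P388), >40% (LL). Groups of six.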

Data set [4] relates to Lewis lung carcinoma cell line. The experiment in a line: Optimal dose required after intraperitoneal administration on days 5,9 and 13 to inhibit the growth of lewis lung carcinoma (LL) cells was determined (in vivo). Type of data set: functional, Mus musculus. An outline of the steps: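 Mice were inoculated iv with 10^6 Lewis lung cells. Drug was given ip in 0.1 mL 30% v/v EtOH/water on days 5, 9 and 13. The optimal dose (mg/kg per day) is the one giving maximal increase in life span; survivors were scored at 60 days, in groups of six.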

Data set [5] deals with Lewis lung carcinoma cell line. The experiment in a line: (§3) Average increase in life span of treated animals over control groups of tumor-bearing untreated animals when given at optimal dose; NA means no significant activity (in vivo). It is filed as functional, organism-based. Particulars: Mus musculus. An outline of the steps:
(§4)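 Mice received drug ip as a solution in 0.1 mL 30% v/v EtOH/water at the optimal dose. For P388, 10^6 cells were inoculated ip and drug given on days 1, 5 and 9. For LL, 10^6 cells were inoculated iv and drug given on days 5, 9 and 13. ILS is the mean life-span increase over untreated tumor-bearing controls, significant above 20% (P388) or 40% (LL). Groups were of six. NA means no significant activity up to acutely toxic doses.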

Data set [6] deals with L1210. The data set is described as follows: Nanomolar concentration required to reduce the growth of L1210 cells in culture to 50% of control values after 70 h (in vitro). It is filed as functional, cell-based. Particulars: Mus musculus, L1210, 70 h. In outline: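 L1210 cells were grown in culture with drug for 70 h. IC50 is the drug concentration (nM) reducing growth to 50% of control values.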

Data set [7] is described as follows: Lipophilicity (HPLC). Type of data set: physicochemical.
Data set [8] deals with P388. The data set is described as follows: Optimal dose in mg/kg administered intraperitoneally on days 1,5 and 9 required to inhibit the growth of P388 leukemia cells was determined (in vivo). It is filed as functional, Mus musculus. In outline: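 Mice were inoculated ip with 10^6 P388 cells. Drug was given ip as a solution in 0.1 mL 30% v/v EtOH/water on days 1, 5 and 9. The optimal dose (mg/kg per day) is the one giving maximal increase in life span; survivors were scored at 50 days, in groups of six.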

Data set [9] has as its system P388. The description is as §3. It is filed as functional, organism-based. Particulars: Mus musculus. In outline:
as §4

Data set [10] relates to Lewis lung carcinoma cell line. The description is as §1. Type of data set: functional, Mus musculus. An outline of the steps: as §2

Consider 37 compounds from ChEMBL document CHEMBL1123882, “Potential antitumor agents. 51. Synthesis and antitumor activity of substituted phenazine-1-carboxamides” (J Med Chem, 1987).

By IC50 is commonly meant the midpoint of a concentration-inhibition curve. A low value points to higher potency.

Consider `Cc1cccc2nc3c(C(N)=O)cccc3nc12`, for which the Ratio in data set [1] came out at 2; in [2] it was 0.6.

Regarding `COc1cccc2nc3cccc(C(N)=O)c3nc12`, the Ratio in data set [1] was found to be 0.05; in data set [2], 1.

As for `COc1ccc2nc3cccc(C(=O)NCCN(C)C)c3nc2c1`, the figures for the ILS max in [3] and in data set [5] were 39 and “Not significant”, respectively. For the same compound, the OD in data set [4] is 150 mg/kg/day; in data set [8], 100 mg/kg/day. The compound also registered an IC50 in data set [6] of 1050 nM. In data set [7], this compound registered a Rm of -0.33.

Regarding `CN(C)CCNC(=O)c1c(Cl)ccc2nc3ccccc3nc12`, the ILSmax entry in data set [9] is “Not significant”. In [6], this compound displayed an IC50 of 14900 nM. In data set [7], this compound had a Rm of -0.27. This compound had an OD in data set [8] of 100 mg/kg/day.

For the compound `Cc1cccc2nc3c(C(=O)NCCN(C)C)cccc3nc12`, the ILS max is 58 in data set [3] and “Not significant” in data set [5]. The OD in data set [4] and in data set [8] was 150 mg/kg/day in each case. Besides, the IC50 in data set [6] was 820 nM. Further, in [7], the Rm is -0.01.

Regarding `COc1cc(C(N)=O)c2nc3ccccc3nc2c1`, the Ratio in data set [1] and in data set [2] was 1 each time.

As for `Cc1cccc2nc3cccc(C(N)=O)c3nc12`, the values for the Ratio in data set [1] and in data set [2] were 0.1 and 0.9, respectively.

With `Cc1ccc2nc3c(C(N)=O)cccc3nc2c1`, the Ratio in [1] was found to be 3.7; in data set [2], 0.4.

Regarding `CN(C)CCNC(=O)c1cccc2nc3ccc4ccccc4c3nc12`, the values for the ILS max in data set [10] and in data set [3] were 56 and 98, respectively. The OD in [4] worked out at 45 mg/kg/day; in data set [8] it was 30 mg/kg/day. The compound further had a 50% inhibitory concentration (IC50) in [6] of 33 nM. In addition, in data set [7], the Rm is -0.05.

With `CN(C)CCNC(=O)c1cc2ccccc2c2nc3ccccc3nc12`, the ILS max is 84 in data set [3] and “Not significant” in data set [5]. Also, the OD in data set [4] and in data set [8] was 65 mg/kg/day each time. The compound also came in with an IC50 in [6] of 170 nM. Moreover, the Rm in data set [7] is listed as 0.11.

As for `Cc1cc(C(N)=O)c2nc3ccccc3nc2c1`, the Ratio came to 1 in data set [1] and 0.5 in data set [2].

Regarding `COc1ccc2nc3cccc(C(N)=O)c3nc2c1`, the Ratio came out at 1.4 in data set [1] and 1 in data set [2].

With `COc1ccc2nc3ccccc3nc2c1C(=O)NCCN(C)C`, the ILS max is given as 43 in [10] and 33 in [3]. The OD in data set [4] and in data set [8] was 225 mg/kg/day each time. Moreover, in data set [6], half-maximal inhibition (IC50) was put at 1620 nM. The same compound came in with a Rm in data set [7] of -0.5.

Regarding `NC(=O)c1cccc2nc3c(Cl)cccc3nc12`, the Ratio is 5 in data set [1] and 0.6 in data set [2].

Turning to `Cc1ccc(C(N)=O)c2nc3ccccc3nc12`, the figures for the Ratio in data set [1] and in [2] were 1 and 0.7, respectively.

As for `CN(C)CCNC(=O)c1cccc2nc3c(ccc4ccccc43)nc12`, the ILS max in [3] was 29; in data set [5] it was “Not significant”. Further, the OD in data set [4] and in [8] was 45 mg/kg/day in each case. Also, in data set [6], the IC50 stood at 310 nM. The compound further returned a Rm in data set [7] of -0.32.

For `Cc1ccc2nc3c(C(=O)NCCN(C)C)cccc3nc2c1`, the ILS max is 29 in data set [3] and “Not significant” in data set [5]. The results for the OD in data set [4] and in data set [8] were 100 mg/kg/day and 150 mg/kg/day, respectively. In data set [6], this compound had an IC50 of 1500 nM. The compound also came in with a Rm in [7] of -0.18.

For the compound `CN(C)CCNC(=O)c1cccc2nc3ccc(Cl)cc3nc12`, the ILS max in [10] and in [3] was 64 each time. In addition, the OD in data set [4] and in data set [8] was 100 mg/kg/day in each case. The IC50 in data set [6] was found to be 670 nM. In data set [7], the Rm is on record as -0.2.

`CN(C)CCNC(=O)c1cccc2nc3cc(Cl)ccc3nc12` gave an ILS max in [3] of 20. The OD in data set [4] and in [8] was 65 mg/kg/day throughout. Also, the ILSmax result in data set [5] was “Not significant”. Besides, the concentration for half-maximal inhibition (IC50) in data set [6] stood at 1140 nM. The same compound returned a Rm in data set [7] of -0.13.

With `NC(=O)c1cc(Cl)cc2nc3ccccc3nc12`, the Ratio in [1] came out at 1; in data set [2], 0.4.

`Cc1ccc2nc3cccc(C(=O)NCCN(C)C)c3nc2c1`: the values for the ILS max in data set [10] and in data set [3] were 81 and 60, respectively. The OD in [4] was determined as 225 mg/kg/day; in [8] it was 150 mg/kg/day. Moreover, the IC50 in data set [6] came to 630 nM. This compound displayed a Rm in data set [7] of -0.2.

Regarding `COc1cccc2nc3c(C(N)=O)cccc3nc12`, the Ratio in [1] was 6; in data set [2], 1.

`Cc1cccc2nc3cccc(C(=O)NCCN(C)C)c3nc12`: the ILS max in [10] was 62; in [3], 45. For the same compound, the OD in data set [4] and in [8] was 65 mg/kg/day each time. Further, half-maximal inhibition in [6] (IC50) required 42 nM. The Rm in data set [7] is listed as -0.23.

As to `NC(=O)c1cccc2nc3cccc(Cl)c3nc12`, the Ratio in [1] is recorded as 0.07; in data set [2], 0.2.

As to `CN(C)CCNC(=O)c1cccc2nc3cccc(Cl)c3nc12`, the ILS max is on record as 124 in data set [10] and 61 in data set [3]. For the same compound, the OD turned out to be 45 mg/kg/day in data set [4] and 30 mg/kg/day in [8]. In [6], this compound returned an IC50 of 11 nM. This compound also displayed a Rm in data set [7] of -0.37.

For the compound `COc1cccc2nc3cccc(C(=O)NCCN(C)C)c3nc12`, the ILS max in data set [10] was 128; in [3], 106. Also, the OD in data set [4] and in data set [8] was 100 mg/kg/day throughout. The compound further returned an IC50 in data set [6] of 48 nM. The compound also came in with a Rm in [7] of -0.42.

Consider `NC(=O)c1cccc2nc3cc(Cl)ccc3nc12`, for which the Ratio worked out at 7.1 in data set [1] and 0.3 in data set [2].

As for `CN(C)CCNC(=O)c1cc(Cl)cc2nc3ccccc3nc12`, the ILS max in [10] was determined as 63; in [3] it was 106. The OD in data set [4] and in data set [8] was 150 mg/kg/day throughout. Besides, in [6], the midpoint of inhibition, the IC50, lay at 160 nM. In data set [7], this compound displayed a Rm of -0.06.

On to `Cc1cc(C(=O)NCCN(C)C)c2nc3ccccc3nc2c1`, for which the ILS max worked out at 158 in [10] and 91 in data set [3]. In addition, the OD in data set [4] and in data set [8] was 225 mg/kg/day in each case. The compound further gave an IC50 in [6] of 410 nM. This compound also had a Rm in data set [7] of -0.15.

As for `COc1cc(C(=O)NCCN(C)C)c2nc3ccccc3nc2c1`, the results for the ILS max in data set [3] and in [5] were 22 and “Not significant”, respectively. The OD came to 150 mg/kg/day in data set [4] and 100 mg/kg/day in data set [8]. In [6], this compound gave an IC50 of 830 nM. For the same compound, in data set [7], the Rm was -0.25.

Consider `Cc1ccc2nc3cccc(C(N)=O)c3nc2c1`, for which the results for the Ratio in data set [1] and in data set [2] were 1.5 and 0.9, respectively.

For `CN(C)CCNC(=O)c1cccc2nc3c(Cl)cccc3nc12`, the ILS max in data set [10] was 49; in [3], 56. Further, the OD in data set [4] and in data set [8] was 150 mg/kg/day in each case. In [6], this compound showed an IC50 of 780 nM. The Rm in data set [7] is -0.18.

Take `NC(=O)c1cccc2nc3ccc(Cl)cc3nc12`: the Ratio in [1] came to 4.2; in [2], 0.6.

On to `CN(C)CCNC(=O)c1cccc2nc3ccccc3nc12`, for which the ILS max turned out to be 57 in data set [10] and 88 in data set [3]. Further, the OD in data set [4] and in data set [8] was 150 mg/kg/day in each case. For the same compound, 1400 nM corresponded to half-maximal inhibition in [6] (IC50). The Rm in [7] is recorded as -0.29.

For the compound `COc1ccc2nc3c(C(N)=O)cccc3nc2c1`, the figures for the Ratio in data set [1] and in data set [2] were 5 and 1, respectively.

In the case of `CCN(CC)CCNC(=O)c1cccc2nc3ccccc3nc12`, the ILS max in [3] is 43; in data set [5], “Not significant”. Also, the OD turned out to be 150 mg/kg/day in data set [4] and 225 mg/kg/day in [8]. Besides, it took 2100 nM to reach half-maximal inhibition in data set [6] (IC50). Moreover, the Rm in data set [7] came out at 0.09.

For the compound `COc1ccc(C(N)=O)c2nc3ccccc3nc12`, the Ratio in data set [1] was 0.6; in data set [2] it was 1.
